# Results reported in publication PMC9810080 (Biochemistry, 2022).
# Residues, ends and D or L forms follow the SMILES beside them.
# How the values were obtained:
# [1] = biological target: Ca^2+-bound CaM (full-length calmodulin) (Homo sapiens, UniProt P0DP23); test: ITC, peptide binding to full-length Ca2+-bound CaM; conditions: for K2: association constant, site 2; for K2 / ΔH1 / ΔH2: ITC two-site model, 27 °C, pH 7.0, 1 mM CaCl2; for ΔH1: higher-affinity exothermic site; for ΔH2: lower-affinity endothermic site
# How it was run: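 Calorimetry at 27 °C used CNGB1 CaM-binding-domain peptides (DMSO-d6 stocks, quantified by UV–vis) and recombinant Ca2+-bound CaM, both exchanged into 20 mM Tris pH 7.0, 100 mM KCl, 1 mM CaCl2. Peptide at 50 μM in the cell was titrated with 0.5 mM CaM over 34 injections, and the isotherm was fitted to a two-site model. The apoCaM comparison used 20 mM Tris pH 8.0, 100 mM KCl, 2 mM EGTA with a one-site fit.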
# [2] = biological target: Ca^2+-bound CaM N-lobe (residues 1–80) (Homo sapiens, UniProt P0DP23); test: ITC, peptide binding to isolated CaM N-lobe; conditions: for ΔH1: ITC, isolated CaM N-lobe, 27 °C, pH 7.0, 1 mM CaCl2
# How it was run: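 The isolated recombinant Ca2+-bound CaM N-lobe and CNGB1 peptides (DMSO-d6 stocks, UV–vis quantified) were buffer-exchanged into 20 mM Tris pH 7.0, 100 mM KCl, 1 mM CaCl2. At 27 °C, 50 μM peptide in the cell was titrated with 0.5 mM N-lobe over 34 injections. The CaM1 isotherm was fitted to a one-site model and the CaM2 isotherm to a two-site model.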
# [3] = biological target: Ca^2+-bound CaM C-lobe (residues 80–149) (Homo sapiens, UniProt P0DP23); test: ITC, peptide binding to isolated CaM C-lobe; conditions: for ΔH1: ITC one-site model, isolated CaM C-lobe, 27 °C, pH 7.0, 1 mM CaCl2; for fold decrease in binding affinity to CaM C-lobe caused by mutation: versus CaM2^WT, ITC
# How it was run: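 Wild-type and point-mutant CNGB1 peptides (DMSO-d6 stocks, UV–vis quantified) and the recombinant Ca2+-bound CaM C-lobe fragment were exchanged into 20 mM Tris pH 7.0, 100 mM KCl, 1 mM CaCl2. At 27 °C, 50 μM peptide in the cell was titrated with 0.5 mM C-lobe over 34 injections. Isotherms were fitted to a one-site model.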
# Ca^2+-free CaM (apoCaM) = Ca^2+-free CaM (apoCaM) (Homo sapiens, UniProt P0DP23); test: ITC, peptide binding to Ca2+-free CaM; conditions: ITC one-site model; 27 °C; 20 mM Tris pH 8.0, 100 mM KCl, 2 mM EGTA
# How it was run: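 Recombinant calmodulin (Ca²⁺-free) titrated into a synthetic CNGB1 CaM-binding-domain peptide (residues 1120–1147; dissolved in DMSO-d₆, quantified by UV–vis). Both were exchanged into 20 mM Tris pH 8.0, 100 mM KCl, 2 mM EGTA. Peptide was 50 μM in the cell and CaM was 0.5 mM in the syringe, over 34 injections at 27 °C. The isotherm was fit to a one-site model for ΔH.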
K2 [1],ΔH1 [1],ΔH2 [1],ΔH1 [2],ΔH1 [3],fold decrease in binding affinity to CaM C-lobe caused by mutation [3],SMILES,also measured
2.9 ± 0.5 × 10^6 M^−1,-4.5 ± 1.6 kcal/mol,+16 ± 2 kcal/mol,,-2.0 ± 0.1 kcal/mol,,CC(C)C[C@H](NC(=O)[C@H](C)NC(=O)[C@H](C)NC(=O)[C@H](CC(C)C)NC(=O)[C@H](CCC(=O)O)NC(=O)[C@H](CCCCN)NC(=O)[C@H](CC(C)C)NC(=O)[C@H](CCCNC(=N)N)NC(=O)[C@H](C)NC(=O)[C@H](CCCNC(=N)N)NC(=O)[C@H](CC(C)C)NC(=O)[C@H](Cc1c[nH]cn1)NC(=O)[C@H](C)NC(=O)[C@H](CC(C)C)NC(=O)[C@H](CCCCN)NC(=O)CNC(=O)CNC(=O)[C@H](CCCCN)NC(=O)[C@H](C)NC(=O)CNC(=O)[C@H](CCCCN)NC(=O)CNC(=O)CN)C(=O)N[C@@H](CCC(=O)O)C(=O)N[C@@H](C)C(=O)N[C@@H](C)C(=O)N[C@@H](C)C(=O)N[C@@H](CCCCN)C(=O)O [CaM2] (H-GGKGAKGGKLAHLRARLKELAALEAAAK-OH; N-terminus and C-terminus assumed),ΔH (Ca^2+-free CaM (apoCaM)): +2.1 ± 0.4 kcal/mol; binding stoichiometry at saturation (peptide:CaM) ([1]; biphasic ITC isotherm): two CaM2 molecules are bound to one molecule of CaM
,,,,+3.1 ± 0.5 kcal/mol,more than 500 fold,CC(C)C[C@H](NC(=O)[C@H](C)NC(=O)[C@H](C)NC(=O)[C@H](CC(C)C)NC(=O)[C@H](CCC(=O)O)NC(=O)[C@H](CCCCN)NC(=O)[C@H](CC(C)C)NC(=O)[C@H](CCCNC(=N)N)NC(=O)[C@H](C)NC(=O)[C@H](CCCNC(=N)N)NC(=O)[C@H](CCC(=O)O)NC(=O)[C@H](Cc1c[nH]cn1)NC(=O)[C@H](C)NC(=O)[C@H](CC(C)C)NC(=O)[C@H](CCCCN)NC(=O)CNC(=O)CNC(=O)[C@H](CCCCN)NC(=O)[C@H](C)NC(=O)CNC(=O)[C@H](CCCCN)NC(=O)CNC(=O)CN)C(=O)N[C@@H](CCC(=O)O)C(=O)N[C@@H](C)C(=O)N[C@@H](C)C(=O)N[C@@H](C)C(=O)N[C@@H](CCCCN)C(=O)O [CaM2^L1132E] (H-GGKGAKGGKLAHERARLKELAALEAAAK-OH; N-terminus and C-terminus assumed),
,,,,+2.6 ± 1.8 kcal/mol,more than 500 fold,CC(C)C[C@H](NC(=O)[C@H](C)NC(=O)[C@H](C)NC(=O)[C@H](CC(C)C)NC(=O)[C@H](CCC(=O)O)NC(=O)[C@H](CCCCN)NC(=O)[C@H](CCC(=O)O)NC(=O)[C@H](CCCNC(=N)N)NC(=O)[C@H](C)NC(=O)[C@H](CCCNC(=N)N)NC(=O)[C@H](CC(C)C)NC(=O)[C@H](Cc1c[nH]cn1)NC(=O)[C@H](C)NC(=O)[C@H](CC(C)C)NC(=O)[C@H](CCCCN)NC(=O)CNC(=O)CNC(=O)[C@H](CCCCN)NC(=O)[C@H](C)NC(=O)CNC(=O)[C@H](CCCCN)NC(=O)CNC(=O)CN)C(=O)N[C@@H](CCC(=O)O)C(=O)N[C@@H](C)C(=O)N[C@@H](C)C(=O)N[C@@H](C)C(=O)N[C@@H](CCCCN)C(=O)O [CaM2^L1136E] (H-GGKGAKGGKLAHLRAREKELAALEAAAK-OH; N-terminus and C-terminus assumed),

# The next lines start with the compound.
SMILES,K2 [1],ΔH1 [1],ΔH2 [1],ΔH1 [2],ΔH1 [3],fold decrease in binding affinity to CaM C-lobe caused by mutation [3],also measured
CC[C@H](C)[C@H](NC(=O)[C@H](CC(C)C)NC(=O)[C@H](CCCCN)NC(=O)[C@H](CCC(=O)O)NC(=O)[C@H](CCCCN)NC(=O)[C@@H](NC(=O)[C@H](CCCCN)NC(=O)[C@H](CCC(=O)O)NC(=O)[C@@H](NC(=O)[C@H](CCCNC(=N)N)NC(=O)[C@H](CCC(=O)O)NC(=O)[C@H](CCCCN)NC(=O)[C@H](Cc1ccccc1)NC(=O)[C@H](CC(C)C)NC(=O)[C@H](CCCCN)NC(=O)[C@@H](NC(=O)[C@H](CC(C)C)NC(=O)[C@H](CCC(=O)O)NC(=O)[C@H](CCC(N)=O)NC(=O)[C@H](CC(C)C)NC(=O)[C@H](CCCNC(=N)N)NC(=O)[C@H](CC(=O)O)NC(=O)[C@@H](N)CC(N)=O)C(C)C)[C@@H](C)O)C(C)C)C(=O)N[C@@H](CC(=O)O)C(=O)N1CCC[C@H]1C(=O)O [CaM1] (H-NDRLQELVKLFKERTEKVKEKLIDP-OH; N-terminus and C-terminus assumed),4.2 ± 0.5 × 10^3 M^−1,-7.5 ± 0.2 kcal/mol,+40 ± 4 kcal/mol,-2.5 ± 0.2 kcal/mol,,,fold higher affinity for Ca^2+-bound CaM compared to apoCaM ([1]; comparison of NMR spectral changes and ITC): at least 100 fold; fold higher affinity for CaM N-lobe compared to CaM C-lobe ([2]; from ITC with isolated lobes): at least fivefold
CC[C@H](C)[C@H](NC(=O)[C@H](CC(C)C)NC(=O)[C@H](CCCCN)NC(=O)[C@H](CCC(=O)O)NC(=O)[C@H](CCCCN)NC(=O)[C@@H](NC(=O)[C@H](CCCCN)NC(=O)[C@H](CCC(=O)O)NC(=O)[C@@H](NC(=O)[C@H](CCCNC(=N)N)NC(=O)[C@H](CCC(=O)O)NC(=O)[C@H](CCCCN)NC(=O)[C@H](CCC(=O)O)NC(=O)[C@H](CC(C)C)NC(=O)[C@H](CCCCN)NC(=O)[C@@H](NC(=O)[C@H](CC(C)C)NC(=O)[C@H](CCC(=O)O)NC(=O)[C@H](CCC(N)=O)NC(=O)[C@H](CC(C)C)NC(=O)[C@H](CCCNC(=N)N)NC(=O)[C@H](CC(=O)O)NC(=O)[C@@H](N)CC(N)=O)C(C)C)[C@@H](C)O)C(C)C)C(=O)N[C@@H](CC(=O)O)C(=O)N1CCC[C@H]1C(=O)O [CaM1^F575E] (H-NDRLQELVKLEKERTEKVKEKLIDP-OH; N-terminus and C-terminus assumed),,,,+0.7 ± 0.5 kcal/mol,,,
